Compounds with a hit are over-represented: about 3.3% of the library has one in this group of screens.
CendR NRP1 mod – NRP-1/CendR interaction modulation; O14786; FAM-RPARPAR peptide binding to NRP-1, fluorescence polarization; inhibition, % at 25 µM; 360,000 tested, 0.85% active; AID 602438;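 active means inhibition or corrected inhibition above about 18%, plus a signal ratio from 0.5 to 1.5, limit read from the data, passing the limit was not always enough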
ABCB6 inh 2 – blocks the human ABCB6 transporter. 360,000 tested, 0.19% active. fluorescence ratio to DMSO, % at 10 µM. K562-ABCB6 porphyrin accumulation, flow cytometry, 1 h; hits give low values. AID 602162. Q9NP58;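 active means fluorescence ratio to DMSO below 75%, the collection mean minus 3 SD; inconclusive means too few cells collected in the well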;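 further: signal is porphyrin accumulated inside mitochondria; 100% equals median channel fluorescence of DMSO control wells; lower ratio means ABCB6 inhibition with less porphyrin fluorescence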
Arrestin-AP2 inh – inhibitors of human beta-arrestin and AP2 interaction; inhibition, % at 10 µM; FITC-arrestin peptide / GST-AP2 beads, flow cytometry; AP2 beta2 appendage carries R879A mutation; 340,000 tested, 0.31% active; AID 504490;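 active means inhibition above a set limit, near 3 SD of compounds lacking own fluorescence, cut at about 54% in these data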;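 further: plate controls were DMSO wells for no effect and 5 µM unlabelled arrestin peptide for full effect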
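Material – GST-tagged AP2 beta2-adaptin appendage (R879A) on 4 µm glutathione beads · Probe or stimulus – fluorescein-tagged arrestin peptide at 50 nM final · Timing – 12 min plus 1 h, RT · Detection – bead flow cytometry, FITC channel · Read-out basis – inhibition as reduced fluorescein signal on beads, percent · Medium – PBS plus Tween 20 (0.05%) and BSA (0.1%)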
ATG4B inhibitor – inhibitors of human ATG4B cysteine protease; ATG4B cleavage of LC3-PLA2, NBD-HPC fluorescence, 1 h; inhibition, % at 8.33 µM; 340,000 tested, 0.51% active; AID 504462; in the data active means inhibition above about 40%
Target sequence (Q9Y4P1 whole entry, looked up): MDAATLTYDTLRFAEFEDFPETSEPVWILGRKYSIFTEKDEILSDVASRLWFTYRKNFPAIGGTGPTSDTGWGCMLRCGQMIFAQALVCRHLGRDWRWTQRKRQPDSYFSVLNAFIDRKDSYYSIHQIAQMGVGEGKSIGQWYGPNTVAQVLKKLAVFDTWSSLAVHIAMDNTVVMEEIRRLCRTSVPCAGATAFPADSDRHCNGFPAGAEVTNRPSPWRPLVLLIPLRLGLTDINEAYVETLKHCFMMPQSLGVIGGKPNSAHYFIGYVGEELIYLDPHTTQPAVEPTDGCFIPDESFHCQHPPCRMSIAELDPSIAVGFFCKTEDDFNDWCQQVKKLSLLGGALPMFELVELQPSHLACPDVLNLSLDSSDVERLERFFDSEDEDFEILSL
Granule exo inh – blocks lytic granule exocytosis | TALL-104 LAMP-1 surface exposure, flow cytometry; cells stimulated with thapsigargin and PMA | AID 651702 | 360,000 tested, 0.66% active | inhibition, % at 10 µM;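 active means inhibition above about 55%, limit read from the data; inconclusive means no clear call, values can overlap the other calls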
Myeloid diff MLP – compounds promoting myeloid differentiation | 360,000 tested, 1% active | ER-HoxA9 myeloid progenitors, lysozyme-GFP differentiation, flow cytometry | calls only at 10 µM;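 active means normalized GFP-positive differentiation at or above the plate's own cutoff, the solvent-only control mean plus 3 SD; inconclusive means no clear call, values can overlap the other calls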;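 further: cells exposed to compound for four days before flow analysis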
Starred values were filed as active, the others as inactive; i = inactive; ? = inconclusive; · = no result given; + = active, no number.

SMILES	CendR NRP1 mod	ABCB6 inh 2	Arrestin-AP2 inh	ATG4B inhibitor	Granule exo inh	Myeloid diff MLP
O=C(N/N=C/c1cccc([N+](=O)[O-])c1)c1cc(-c2ccc3c(c2)OCO3)n[nH]1	15	89	-16	-11	-12	i
CC1CC(C)CN(CCCSc2ccccc2)C1 (stereo unspecified)	30*	97	1	5	-1	i
O=C(NC1CCCc2c1cnn2-c1ccccc1F)c1ccncc1 (stereo unspecified)	1	95	·	·	4	i
Cc1c(C(=O)N2CCOCC2)sc(NC(=O)CCl)c1C#N	15	94	1	7	-6	i
CCCOc1ccc(N)cc1N	-58	144	14	-4	23	+
COC(=O)CCC(=O)Nc1cccc2c(NC(=O)CCC(=O)OC)cccc12	21*	96	-6	1	0	i
c1ccc(OCCCCN2CCCCC2)cc1	-1	97	2	-3	-5	i
O=C(COC(=O)c1nc(Cl)ccc1Cl)Nc1ncc(Cl)cc1Cl	-1	97	-2	3	-2	i
CCC1=[N+](C)CCn2c(C)ccc21	0	103	83*	-3	-1	i
C[C@@H](NC(=O)c1nc[nH]c1C(=O)NCC(=O)OCc1ccccc1)c1ccccc1	15	100	-4	-7	-2	i
O=S1(=O)C=C(SCc2ccc(Cl)c(Cl)c2)Nc2ccccc21	-15	96	-5	12	4	i
O=C(c1ccc(OC2CCN(Cc3ccc(F)cc3)CC2)cc1)N1CCCC1	-3	97	7	6	-1	i
CN(C)CCCNC(=O)OC1CC2CC1[C@H]1CCCCN1C2=O (stereo partly specified)	4	98	·	·	8	i
CN(C(=O)COc1ccccc1)c1nnc(C23CC4CC(CC(C4)C2)C3)s1	19*	98	-3	-22	2	i
Cc1ccc(NC(=O)N2CCC(NC(=O)c3ccco3)CC2)cc1	12	100	6	-5	1	+
Cc1ccc(N2C(=O)C(Cl)=C(N3CCN(C)CC3)C2=O)c(C)c1	32*	121	13	-3	-4	i
O=C1c2cc(Br)ccc2N(Cc2ccc(Br)cc2)S(=O)(=O)C1c1cc(Cl)c(Cl)cc1[N+](=O)[O-] (stereo unspecified)	-6	101	-3	68*	-5	i
Cc1[nH]c(=O)[nH]c(=O)c1NC(=O)c1sc2nc3c(C)cccc3cc2c1N	-50	99	3	-8	-3	+
Cc1cc(NC(=O)COC(=O)c2ccc(C)c(C)c2)no1	26*	94	-3	-8	-5	i
COc1cccc(C(=O)NCCS(=O)(=O)N2CCN(c3ccccc3)CC2)c1OC	25*	93	·	·	-2	i
CC(C)Oc1cc(NC(=O)CS(=O)CC(=O)N(C)C)c(Cl)cc1Cl (stereo unspecified)	25*	101	10	8	-1	i
O=C(CCN1CCN(c2ccccc2)CC1)NNC(=O)Cc1c(F)cccc1Cl	-4	97	28	-3	2	i
c1ccc2c(c1)CCCN2Cc1nnc2n1CCCCC2	23*	100	4	-2	-1	i
Cc1nnc(NC(=O)c2cc(S(=O)(=O)N(C)C)ccc2N2CCCC2)s1	23*	96	-4	0	0	i
O=[N+]([O-])c1ccc(-[n+]2ccc3ccccc3c2)c([N+](=O)[O-])c1	-10	100	0	12	3	+
Cc1ccc(C(=O)COC(=O)CN2C(=O)C3C4CCC(C4)C3C2=O)cc1C (stereo unspecified)	24*	98	-8	-4	5	i
COc1ccc(-n2cc(CNC(C)c3ccncn3)c(-c3cccc(F)c3)n2)cc1 (stereo unspecified)	-5	96	2	1	-10	i
CC(NC(=O)c1cccc(S(=O)(=O)N2CCN(Cc3ccccc3)CC2)c1)c1ccccc1Cl (stereo unspecified)	13	100	-3	-52	2	i
